Test results as given in ChEMBL document CHEMBL4393716, “5-Chlorobenzofuran-2-carboxamides: From allosteric CB1 modulators to potential apoptotic antitumor agents” (Eur J Med Chem, 2019).

How the values were obtained:
PANC-1 = assay: Antiproliferative activity against human PANC1 cells assessed as growth inhibition incubated for 48 hrs by MTT assay; type: functional; conditions: PANC-1, 48 h
Outline: (§1)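 MTT viability assay run on four human cancer lines: A549 (lung), MCF-7 (breast), Panc-1 (pancreatic) and HT29 (colon). GI50 derived per cell line from the MTT readout, following a previously reported protocol.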

[1] = Cytotoxicity against human MCF10A cells assessed as reduction in cell viability at 50 uM incubated for 4 days by MTT assay; type: cell-based, MCF-10A
Outline: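 Non-tumorigenic human mammary epithelial MCF-10A cells were exposed to compounds for 4 days. Viability was read by MTT reduction and expressed as percent viable cells.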

MCF7 [2] = assay: Induction of apoptosis in human MCF7 cells assessed as activation of caspase-3 level incubated for 24 hrs by enzyme assay relative to control; type: functional
Outline: (§2)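 MCF-7 breast cells (ATCC) were grown in RPMI 1640 with 10% FBS at 37 °C, then treated with compounds. Active caspase-3, -8 or -9 protein was quantified (pg/mL) and expressed as fold over untreated control cells.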

MCF7 [3] = assay: Antiproliferative activity against human MCF7 cells assessed as growth inhibition incubated for 48 hrs by MTT assay; type: functional; conditions: MCF7, 48 h; outline: as §1
A549 = assay: Antiproliferative activity against human A549 cells assessed as growth inhibition incubated for 48 hrs by MTT assay; type: functional; conditions: A549, 48 h; outline: as §1
HT-29 = assay: Antiproliferative activity against human HT-29 cells assessed as growth inhibition incubated for 48 hrs by MTT assay; type: functional; conditions: HT-29, 48 h; outline: as §1
MCF7 [4] = assay: Induction of apoptosis in human MCF7 cells assessed as decrease in Bcl2 level incubated for 24 hrs by RT-PCR relative to control; type: functional
MCF7 [5] = assay: Induction of apoptosis in human MCF7 cells assessed as activation of caspase-9 level incubated for 24 hrs by enzyme assay relative to control; type: functional; outline: as §2
MCF7 [6] = assay: Induction of apoptosis in human MCF7 cells assessed as activation of caspase-8 level incubated for 24 hrs by enzyme assay relative to control; type: functional; outline: as §2
MCF7 [7] = assay: Induction of apoptosis in human MCF7 cells assessed as activation of cytochrome C level incubated for 24 hrs by enzyme assay relative to control; type: functional
Outline: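 MCF-7 cells (ATCC) were cultured in RPMI 1640 plus 10% fetal bovine serum at 37 °C and stimulated with compounds. Cytochrome C level was measured and reported as fold over untreated control.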

MCF7 [8] = assay: Induction of apoptosis in human MCF7 cells assessed as increase in Bax level incubated for 24 hrs by RT-PCR relative to control; type: functional
MCF7 [9] = assay: Cell cycle arrest in human MCF7 cells assessed as accumulation in S phase incubated for 24 hrs by annexin-V FITC and propidium iodide staining based flow cytometry analysis (reference value: 37.42 %); type: functional
MCF7 [10] = assay: Induction of apoptosis in human MCF7 cells assessed as early apoptotic cells at 0 to 8 umol/L incubated for 24 hrs by annexin-V FITC and propidium iodide staining based flow cytometry analysis (reference value: 0.88 %); type: functional
Outline: (§3)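 MCF-7 cells were stained with annexin-V-FITC and propidium iodide and analysed by flow cytometry. Cells were classed as early apoptotic, late apoptotic or necrotic.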

MCF7 [11] = assay: Cell cycle arrest in human MCF7 cells assessed as accumulation in G2/M phase incubated for 24 hrs by annexin-V FITC and propidium iodide staining based flow cytometry analysis (reference value: 8.87 %); type: functional
MCF7 [12] = assay: Induction of apoptosis in human MCF7 cells assessed as necrotic cells at 0 to 8 umol/L incubated for 24 hrs by annexin-V FITC and propidium iodide staining based flow cytometry analysis (reference value: 0.68 %); type: functional; outline: as §3
MCF7 [13] = assay: Cell cycle arrest in human MCF7 cells assessed as accumulation in pre G phase incubated for 24 hrs by annexin-V FITC and propidium iodide staining based flow cytometry analysis (reference value: 1.93 %); type: functional
MCF7 [14] = assay: Induction of apoptosis in human MCF7 cells assessed as late apoptotic cells at 0 to 8 umol/L incubated for 24 hrs by annexin-V FITC and propidium iodide staining based flow cytometry analysis (reference value: 0.37%); type: functional; outline: as §3
MCF7 [15] = assay: Cell cycle arrest in human MCF7 cells assessed as accumulation in G0/G1 phase incubated for 24 hrs by annexin-V FITC and propidium iodide staining based flow cytometry analysis (reference value: 53.71 %); type: functional

| Compound | GI50 (PANC-1) | viability at 96 h, 50 µM [1] | fold change (FC) (MCF7 [2]) | GI50 (MCF7 [3]) | GI50 (A549) | GI50 (HT-29) | fold change (FC) (MCF7 [4]) | fold change (FC) (MCF7 [5]) | fold change (FC) (MCF7 [6]) | fold change (FC) (MCF7 [7]) | fold change (FC) (MCF7 [8]) | Activity (MCF7 [9]) | Activity (MCF7 [10]) | Activity (MCF7 [11]) | Activity (MCF7 [12]) | Activity (MCF7 [13]) | Activity (MCF7 [14]) | Activity (MCF7 [15]) |
| --- | --- | --- | --- | --- | --- | --- | --- | --- | --- | --- | --- | --- | --- | --- | --- | --- | --- | --- |
| CCc1c(C(=O)NCCc2ccc(N3CCCCC3)cc2)oc2ccc(Cl)cc12 | 4.6 µM | 82% | 5.71 | 3.6 µM | 4.5 µM | 4.8 µM | – | – | – | – | – | – | – | – | – | – | – | – |
| CCc1c(C(=O)NCCc2ccc(N(C)C)cc2)oc2ccc(Cl)cc12 | 5.5 µM | 85% | 3.87 | 4.7 µM | 4.8 µM | 6.5 µM | – | – | – | – | – | – | – | – | – | – | – | – |
| CCc1c(C(=O)N2CCC(Cc3ccccc3)CC2)oc2ccc(Cl)cc12 | 33.7 µM | 90% | – | 26.5 µM | 27.9 µM | 27.8 µM | – | – | – | – | – | – | – | – | – | – | – | – |
| CCc1c(C(=O)NCCc2ccccc2)oc2ccc(Cl)cc12 | 8.3 µM | 89% | – | 7.5 µM | 6 µM | 7.7 µM | – | – | – | – | – | – | – | – | – | – | – | – |
| Cc1c(C(=O)NCCc2ccc(N3CCOCC3)cc2)oc2ccc(Cl)cc12 | 3.3 µM | 84% | 5.9 | 3.1 µM | 3.5 µM | 3.9 µM | 2.56 | 13.58 | 5.23 | 11.26 | 19.7 | – | – | – | – | – | – | – |
| Cc1c(C(=O)NCCc2ccc(N3CCCC3)cc2)oc2ccc(Cl)cc12 | 4.8 µM | 89% | – | 4.9 µM | 5.2 µM | 4.9 µM | – | – | – | – | – | – | – | – | – | – | – | – |
| CCc1c(C(=O)NCCc2ccc(N3CCCC3)cc2)oc2ccc(Cl)cc12 | 5.6 µM | 89% | 5.17 | 4.4 µM | 4.9 µM | 5.4 µM | – | – | – | – | – | – | – | – | – | – | – | – |
| Cc1c(C(=O)N2CCC(Cc3ccccc3)CC2)oc2ccc(Cl)cc12 | 18.6 µM | 96% | – | 16.4 µM | 15.4 µM | 16.9 µM | – | – | – | – | – | – | – | – | – | – | – | – |
| Cc1c(C(=O)NCCc2ccc(N(C)C)cc2)oc2ccc(Cl)cc12 | 6.6 µM | 90% | – | 6.8 µM | 6.9 µM | 6.9 µM | – | – | – | – | – | – | – | – | – | – | – | – |
| Cc1c(C(=O)NCCc2ccccc2)oc2ccc(Cl)cc12 | 12.5 µM | 87% | – | 12.9 µM | 11.4 µM | 12.2 µM | – | – | – | – | – | – | – | – | – | – | – | – |
| CCc1c(C(=O)N2CCN(c3ccccc3)CC2)oc2ccc(Cl)cc12 | 13.8 µM | 82% | – | 13.6 µM | 14.7 µM | 13.8 µM | – | – | – | – | – | – | – | – | – | – | – | – |
| Cc1c(C(=O)N2CCN(c3ccccc3)CC2)oc2ccc(Cl)cc12 | 36 µM | 92% | – | 35.4 µM | 29.5 µM | 34.7 µM | – | – | – | – | – | – | – | – | – | – | – | – |
| CCc1c(C(=O)NCCc2ccc(N3CCOCC3)cc2)oc2ccc(Cl)cc12 | 1.3 µM | 91% | 8.1 | 0.7 µM | 1.8 µM | 1.6 µM | 5.77 | 15.98 | 9.64 | 16.83 | 34.46 | 31.49% | 8.92% | 43.96% | 2.29% | 34.29% | 23.08% | 24.53% |
| Cc1c(C(=O)NCCc2ccc(N3CCCCC3)cc2)oc2ccc(Cl)cc12 | 4.1 µM | 79% | 4.83 | 4.9 µM | 4.4 µM | 4.9 µM | – | – | – | – | – | – | – | – | – | – | – | – |
| COc1cccc2c1C(=O)c1c(O)c3c(c(O)c1C2=O)C[C@@](O)(C(=O)CO)C[C@@H]3O[C@H]1C[C@H](N)[C@H](O)[C@H](C)O1 [DOXORUBICIN] | 1.41 µM | – | 7.66 | 0.9 µM | 1.21 µM | 1.01 µM | 5.1 | 17.4 | 10.07 | 13.13 | 33.42 | – | – | – | – | 22.17% | – | – |
